Reference: ChEMBL document CHEMBL4007505 (J Med Chem, 2017)
Calls of active or inactive are those of the source. The calls are words filed in the database; no cut-off is given here.

Tests used:
[1] = molecular target: T1, Sodium-dependent dopamine transporter (Homo sapiens, UniProt Q01959); assay: Enhancing of [125I]RTI-55 binding to recombinant human DAT expressed in HEK293 cell membranes preincubated for 10 mins followed by radioligand addition measured after 90 mins by micro beta scintillation counting analysis; set-up: concentration or dose not given beside the values
T1 sequence (Q01959 whole entry): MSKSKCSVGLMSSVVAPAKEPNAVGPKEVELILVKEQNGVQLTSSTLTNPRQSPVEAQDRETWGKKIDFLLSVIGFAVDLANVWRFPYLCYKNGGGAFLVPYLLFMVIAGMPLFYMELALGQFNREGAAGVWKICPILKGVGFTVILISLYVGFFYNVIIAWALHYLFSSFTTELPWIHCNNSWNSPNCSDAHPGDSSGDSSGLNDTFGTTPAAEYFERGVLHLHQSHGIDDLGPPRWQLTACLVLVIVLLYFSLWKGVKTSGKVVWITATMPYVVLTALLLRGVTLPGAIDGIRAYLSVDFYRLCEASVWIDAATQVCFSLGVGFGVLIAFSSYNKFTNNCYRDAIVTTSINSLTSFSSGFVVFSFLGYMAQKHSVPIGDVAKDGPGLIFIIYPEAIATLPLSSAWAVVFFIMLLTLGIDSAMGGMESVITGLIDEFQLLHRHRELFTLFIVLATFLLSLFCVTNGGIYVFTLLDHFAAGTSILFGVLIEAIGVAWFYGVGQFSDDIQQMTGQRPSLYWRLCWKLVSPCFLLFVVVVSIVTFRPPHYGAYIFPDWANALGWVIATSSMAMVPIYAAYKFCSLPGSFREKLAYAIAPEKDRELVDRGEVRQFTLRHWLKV
How it was run: (§1)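 Membranes of HEK-293 cells stably expressing hDAT, hNET or hSERT. […] Compound preincubated 10 min at room temperature, then [125I]23 (40-80 pM final) or [3H]26 (1-3 nM for DAT and NET, 10-13 nM for SERT) added. Incubated 90 min at room temperature in the dark, then filtered. EC50 or Ki; mean ± SEM.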

[2] = molecular target: T1, Sodium-dependent dopamine transporter; assay: Enhancing of [3H]mazindol binding to recombinant human DAT expressed in HEK293 cell membranes preincubated for 10 mins followed by radioligand addition measured after 90 mins by micro beta scintillation counting analysis; set-up: concentration or dose not given beside the values; how it was run: as §1
[3] = molecular target: T2, Sodium-dependent noradrenaline transporter (Homo sapiens, UniProt P23975); assay: Enhancing of [125I]RTI-55 binding to recombinant human NET expressed in HEK293 cell membranes preincubated for 10 mins followed by radioligand addition measured after 90 mins by micro beta scintillation counting analysis; set-up: concentration or dose not given beside the values
T2 sequence (P23975 whole entry): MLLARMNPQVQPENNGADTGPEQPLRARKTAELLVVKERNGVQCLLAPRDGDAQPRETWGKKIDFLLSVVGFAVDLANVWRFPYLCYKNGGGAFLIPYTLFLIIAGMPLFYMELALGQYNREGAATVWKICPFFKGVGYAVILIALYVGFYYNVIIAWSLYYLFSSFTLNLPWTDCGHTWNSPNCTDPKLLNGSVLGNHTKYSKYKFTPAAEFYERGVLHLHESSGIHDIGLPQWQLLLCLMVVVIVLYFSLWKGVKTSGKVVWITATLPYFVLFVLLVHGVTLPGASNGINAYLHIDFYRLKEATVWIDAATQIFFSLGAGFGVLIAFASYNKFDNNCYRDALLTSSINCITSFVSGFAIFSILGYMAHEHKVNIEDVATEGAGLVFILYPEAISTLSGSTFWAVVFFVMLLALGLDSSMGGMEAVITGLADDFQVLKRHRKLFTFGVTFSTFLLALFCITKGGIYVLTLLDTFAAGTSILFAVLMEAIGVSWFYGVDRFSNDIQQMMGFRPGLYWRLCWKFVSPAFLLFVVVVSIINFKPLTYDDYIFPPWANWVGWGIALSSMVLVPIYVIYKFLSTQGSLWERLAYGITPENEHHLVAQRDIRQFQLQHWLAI

[4] = molecular target: T1, Sodium-dependent dopamine transporter; assay: Inhibition of recombinant human DAT expressed in HEK293 cell […] as reduction in [3H]-DA uptake incubated for 22 mins by micro beta scintillation counting analysis
[5] = molecular target: T2, Sodium-dependent noradrenaline transporter; assay: Enhancing of [3H]mazindol binding to recombinant human NET expressed in HEK293 cell membranes preincubated for 10 mins followed by radioligand addition measured after 90 mins by micro beta scintillation counting analysis
[6] = molecular target: T2, Sodium-dependent noradrenaline transporter; assay: Inhibition of recombinant human NET expressed in HEK293 […] assessed as reduction in [3H]-norepinephrine uptake incubated for 22 mins by micro beta scintillation counting analysis
[7] = molecular target: T3, Sodium-dependent serotonin transporter (Homo sapiens, UniProt P31645); assay: Enhancing of [125I]RTI-55 binding to recombinant human SERT expressed in HEK293 cell membranes preincubated for 10 mins followed by radioligand addition measured after 90 mins by micro beta scintillation counting analysis
[8] = molecular target: T3, Sodium-dependent serotonin transporter; assay: Enhancing of [3H]mazindol binding to recombinant human SERT expressed in HEK293 cell membranes preincubated for 10 mins followed by radioligand addition measured after 90 mins by micro beta scintillation counting analysis
[9] = molecular target: T3, Sodium-dependent serotonin transporter; assay: Inhibition of recombinant human SERT expressed in HEK293 cell […] as reduction in [3H]5-HT uptake incubated for 22 mins by micro beta scintillation counting analysis
Target sequence in this assay (P31645 whole entry): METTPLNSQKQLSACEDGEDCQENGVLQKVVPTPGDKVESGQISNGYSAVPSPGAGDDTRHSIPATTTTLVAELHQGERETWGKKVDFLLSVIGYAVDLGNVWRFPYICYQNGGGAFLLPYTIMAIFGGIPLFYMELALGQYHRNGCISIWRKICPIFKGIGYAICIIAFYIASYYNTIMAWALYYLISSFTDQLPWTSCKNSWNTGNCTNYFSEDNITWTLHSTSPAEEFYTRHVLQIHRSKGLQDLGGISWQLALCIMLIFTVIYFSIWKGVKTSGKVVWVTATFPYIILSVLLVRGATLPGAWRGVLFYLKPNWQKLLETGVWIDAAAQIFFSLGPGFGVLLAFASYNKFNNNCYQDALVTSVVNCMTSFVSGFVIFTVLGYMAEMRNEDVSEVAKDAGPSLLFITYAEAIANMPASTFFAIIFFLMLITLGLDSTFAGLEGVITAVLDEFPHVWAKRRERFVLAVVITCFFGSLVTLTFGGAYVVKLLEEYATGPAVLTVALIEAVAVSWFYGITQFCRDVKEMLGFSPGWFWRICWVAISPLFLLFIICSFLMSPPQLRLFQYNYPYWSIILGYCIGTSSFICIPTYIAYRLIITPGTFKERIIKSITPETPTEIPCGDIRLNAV

[10] = molecular target: Sodium-dependent dopamine transporter (Mus musculus) (UniProt Q61327); assay: (§2) Enhancing of [125I]RTI-55 binding to mouse DAT expressed in HEK293 cells preincubated for 10 mins followed by radioligand addition measured after 90 mins by micro beta scintillation counting analysis; format: cell-based
Chain of Sodium-dependent dopamine transporter (Mus musculus) (Q61327 whole entry): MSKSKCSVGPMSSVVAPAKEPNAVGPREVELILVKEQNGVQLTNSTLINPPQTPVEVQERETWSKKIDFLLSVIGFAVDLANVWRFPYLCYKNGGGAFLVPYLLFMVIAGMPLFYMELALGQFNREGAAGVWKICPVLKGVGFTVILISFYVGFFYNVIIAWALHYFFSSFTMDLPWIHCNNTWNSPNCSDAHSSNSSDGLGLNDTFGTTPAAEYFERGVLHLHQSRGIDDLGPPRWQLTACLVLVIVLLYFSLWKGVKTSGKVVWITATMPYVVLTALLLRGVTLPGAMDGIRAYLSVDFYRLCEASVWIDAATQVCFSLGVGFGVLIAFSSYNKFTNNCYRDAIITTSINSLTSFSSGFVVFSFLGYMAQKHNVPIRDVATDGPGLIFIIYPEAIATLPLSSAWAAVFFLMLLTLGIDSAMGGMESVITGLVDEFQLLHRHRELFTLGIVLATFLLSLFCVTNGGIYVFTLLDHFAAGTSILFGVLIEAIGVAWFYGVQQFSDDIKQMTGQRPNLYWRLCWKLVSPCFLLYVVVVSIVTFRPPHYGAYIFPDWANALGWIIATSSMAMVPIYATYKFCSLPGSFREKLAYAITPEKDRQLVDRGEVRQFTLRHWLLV
How it was run: (§3)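 Membranes preincubated 10 min at room temperature with compound in Krebs-HEPES buffer pH 7.4, then [125I]23 at fixed 45-50 pM for 90 min in the dark, filtered. […] EC50 and % control binding; mean ± SEM.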

[11] = molecular target: T4, Sodium-dependent dopamine transporter (Mus musculus, UniProt Q61327); assay: as §2; format: cell-based; how it was run: as §3
T4 sequence (Q61327 whole entry): as above

[12] = molecular target: T4, Sodium-dependent dopamine transporter; assay: Inhibition of mouse DAT expressed in HEK293 cells assessed as reduction in [3H]-DA uptake; format: cell-based
[13] = molecular target: T1, Sodium-dependent dopamine transporter; assay: Enhancing of [3H]WIN35,428 binding to recombinant human DAT expressed in HEK293 cell membranes at 10 uM pre-incubated for 10 mins before radioligand addition and measured 90 mins after radioligand addition by micro beta scintillation counting analysis relative to control
Adenosine receptor A3 = molecular target: T5, Adenosine receptor A3 (Homo sapiens, UniProt P0DMS8); assay: Displacement of [125I]N6-(4-amino-3-iodobenzyl)adenosine-5'-N-methyluronamide from human A3AR expressed in HEK293T cells pre-incubated for 10 mins before radioligand addition and measured 90 mins after radioligand addition by micro beta scintillation counting analysis relative to control; format: cell-based, HEK-293T
T5 sequence (P0DMS8 whole entry): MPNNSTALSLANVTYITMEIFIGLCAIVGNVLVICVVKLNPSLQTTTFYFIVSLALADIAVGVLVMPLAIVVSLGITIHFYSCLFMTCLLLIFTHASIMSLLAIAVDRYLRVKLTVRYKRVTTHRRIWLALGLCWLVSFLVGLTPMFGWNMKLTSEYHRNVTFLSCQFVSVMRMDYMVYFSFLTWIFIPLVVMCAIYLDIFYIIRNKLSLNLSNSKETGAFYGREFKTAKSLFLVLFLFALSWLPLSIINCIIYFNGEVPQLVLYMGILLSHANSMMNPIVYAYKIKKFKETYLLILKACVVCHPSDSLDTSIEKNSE

[14] = molecular target: T6, Adenosine receptor A3 (Mus musculus) (UniProt Q61618); assay: Displacement of [125I]N6-(4-amino-3-iodobenzyl)adenosine-5'-N-methyluronamide from mouse A3AR expressed in HEK293T cells at 10 uM pre-incubated for 10 mins before radioligand addition and measured 90 mins after radioligand addition by micro beta scintillation counting analysis relative to control; format: cell-based
T6 sequence (whole entry): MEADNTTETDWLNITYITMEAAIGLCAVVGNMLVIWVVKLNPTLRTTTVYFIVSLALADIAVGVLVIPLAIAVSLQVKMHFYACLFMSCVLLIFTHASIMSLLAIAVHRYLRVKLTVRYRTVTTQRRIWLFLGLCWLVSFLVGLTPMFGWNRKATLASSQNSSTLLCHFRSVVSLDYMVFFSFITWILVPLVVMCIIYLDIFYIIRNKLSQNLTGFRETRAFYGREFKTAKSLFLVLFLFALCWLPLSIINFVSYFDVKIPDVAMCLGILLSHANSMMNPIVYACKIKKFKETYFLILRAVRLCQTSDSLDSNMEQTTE

[15] = molecular target: Sigma intracellular receptor 2 (Rattus norvegicus, UniProt Q5U3Y7); assay: Displacement of [3H]DTG from rat sigma 2 receptor
Chain of Sigma intracellular receptor 2 (Q5U3Y7 whole entry): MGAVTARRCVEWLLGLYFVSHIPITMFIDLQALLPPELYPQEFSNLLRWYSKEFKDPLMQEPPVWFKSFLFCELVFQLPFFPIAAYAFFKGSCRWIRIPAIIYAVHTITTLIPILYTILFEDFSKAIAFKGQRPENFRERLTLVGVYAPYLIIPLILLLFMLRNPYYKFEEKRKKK

[16] = molecular target: T4, Sodium-dependent dopamine transporter; assay: Inhibition of [125I]RTI-55 binding to mouse DAT expressed in HEK293 cells preincubated for 10 mins followed by radioligand addition measured after 90 mins by micro beta scintillation counting analysis; format: cell-based

CNC(=O)[C@@]12C[C@@H]1[C@@H](n1cnc3c(NC)nc(C#Cc4ccc(Br)s4)nc31)[C@H](O)[C@@H]2O
Activity [1]: 217%
EC50 ([1]; read-out: EC50): 9.1 nM
Activity [2]: 369%
EC50 ([2]; read-out: EC50): 870 nM
Activity [3]: 285%
EC50 ([3]; read-out: EC50): 670 nM
IC50 [4]: 229 nM
Activity [5]: inactive
IC50 [6]: 6110 nM
Activity [7]: inactive
EC50 ([7]; read-out: EC50): > 10000 nM
Activity [8]: inactive
EC50 [8]: > 10000 nM
IC50 [9]: > 10000 nM
Emax [10]: 810%
EC50 [11]: 1100 nM
IC50 [12]: 3260 nM

CNc1nc(C#Cc2ccc(Cl)s2)nc2c1ncn2[C@H]1[C@H](O)[C@H](O)[C@]2(C(=O)OCCc3ccccc3)C[C@H]12
Activity [13]: inactive
Ki (Adenosine receptor A3): 262 nM
inhibition [14]: 3%
Ki [15]: 5900 nM

COC(=O)[C@H]1[C@@H](OC(=O)c2ccccc2)C[C@@H]2CC[C@H]1N2C [COCAINE]
EC50 ([1]; hek293): Not Active
EC50 ([2]; hek293): Not Active
EC50 ([7]; hek293): Not Active
IC50 [12]: 200 nM
Ki [16]: 850 nM
